Measured values reported in publication PMC5777231 (Nature, 2017).

Columns and labels:
GLUTag cells = assay: GLP-1 release from GLUTag cells; format: cell-based, murine; details: equimolar concentrations, 2 hours
Summary of the method: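 Murine enteroendocrine GLUTag cells were grown in low-glucose GlutaMAX DMEM with 10% FBS and 1% Pen/Strep, then plated at 50,000 cells/well overnight. Cells were washed twice and preincubated 30 min in Krebs buffer with DPP4 inhibitor. Compounds from 10 mM DMSO stocks were added at 1 µM and 100 µM for 2 h, with DMSO as control. Clarified supernatant was assayed by active GLP-1 immunoassay. Two independent experiments gave 4–6 wells per condition, analysed by ANOVA.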

S1PR1 = S1PR1 (Homo sapiens, UniProt P21453); assay: β-arrestin GPCR agonist screen, S1PR1; format: cell-based; details: 10 µM ligand
Summary of the method: (§1)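 Cell-based β-arrestin recruitment screen, run by a contract lab, at 10 µM ligand in agonist and antagonist modes across 168 GPCRs with known ligands plus 72 orphan GPCRs. Test compounds were bacterial N-acyl amides, taking the most abundant analog of each family from heterologous E. coli expression. Synthetic N-acyl amides were screened the same way.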

[1] = target: T1, sphingosine-1-phosphate receptor 4 (S1PR4) (Homo sapiens, UniProt O95977); assay: β-arrestin cell-based GPCR agonist assay; details: for activation of / interaction with S1PR4 (in words): GPCR screen
T1 sequence (O95977 1-384): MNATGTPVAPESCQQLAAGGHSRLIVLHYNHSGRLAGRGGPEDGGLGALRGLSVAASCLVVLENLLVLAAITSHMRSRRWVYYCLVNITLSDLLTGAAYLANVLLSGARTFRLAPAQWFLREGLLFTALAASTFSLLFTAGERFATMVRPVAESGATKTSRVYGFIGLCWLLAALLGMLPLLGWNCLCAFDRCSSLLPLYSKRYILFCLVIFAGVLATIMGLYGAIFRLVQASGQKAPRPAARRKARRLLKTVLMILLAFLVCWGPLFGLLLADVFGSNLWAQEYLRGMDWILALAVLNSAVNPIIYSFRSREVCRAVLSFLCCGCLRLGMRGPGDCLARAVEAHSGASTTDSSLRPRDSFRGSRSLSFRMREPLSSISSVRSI

S1PR2 = S1PR2 (Homo sapiens, UniProt O95136); assay: β-arrestin GPCR agonist screen, S1PR2; format: cell-based; details: 10 µM ligand
Summary of the method: as §1

S1PR3 = S1PR3 (Homo sapiens, UniProt Q99500); assay: β-arrestin GPCR agonist screen, S1PR3; format: cell-based; details: 10 µM ligand
Summary of the method: as §1

G2A (GPR132) = target: T2, G2A (GPR132) (Homo sapiens, UniProt Q9UNW8); assay: β-arrestin cell-based orphan GPCR agonist assay
T2 sequence (Q9UNW8 1-380): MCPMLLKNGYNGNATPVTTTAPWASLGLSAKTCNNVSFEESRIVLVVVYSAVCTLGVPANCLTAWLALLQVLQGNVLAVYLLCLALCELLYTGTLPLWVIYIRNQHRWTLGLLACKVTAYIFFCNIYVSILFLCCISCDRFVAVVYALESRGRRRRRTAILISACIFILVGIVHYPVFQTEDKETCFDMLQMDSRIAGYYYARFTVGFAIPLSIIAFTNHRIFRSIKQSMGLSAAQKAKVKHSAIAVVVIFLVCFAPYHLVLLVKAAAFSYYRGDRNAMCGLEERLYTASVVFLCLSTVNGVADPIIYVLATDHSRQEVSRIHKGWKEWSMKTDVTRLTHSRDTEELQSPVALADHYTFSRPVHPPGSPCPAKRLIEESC
Summary of the method: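 Orphan GPCR panel, DiscoveRx β-arrestin recruitment format, agonist mode. Test compound was screened at 10 µM in singlicate. Follow-up dose-response curves were run in duplicate per dose, and EC50 was derived from them.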

GPR119 = target: T3, GPR119 (Homo sapiens, UniProt Q8TDV5); assay: cAMP secondary assay in ACTOne HEK293 cells transfected with GPR119; format: cell-based; details: HEK293 cells stably transfected with GPR119 vs not transfected; GPR119 dependent
T3 sequence (Q8TDV5 1-335): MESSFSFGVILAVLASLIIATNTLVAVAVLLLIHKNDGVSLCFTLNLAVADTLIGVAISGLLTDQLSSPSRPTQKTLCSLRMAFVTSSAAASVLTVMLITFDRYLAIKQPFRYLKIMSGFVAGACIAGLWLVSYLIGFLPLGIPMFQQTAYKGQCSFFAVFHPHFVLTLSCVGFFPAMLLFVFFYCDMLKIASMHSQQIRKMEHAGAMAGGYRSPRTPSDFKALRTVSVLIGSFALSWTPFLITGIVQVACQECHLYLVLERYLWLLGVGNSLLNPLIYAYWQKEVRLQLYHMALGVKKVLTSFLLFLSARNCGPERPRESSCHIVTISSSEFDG
Summary of the method: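 Orthogonal cAMP read-out used live ACTOne HEK293 cells, which carry a cAMP-sensitive ion channel, read with a membrane potential dye kit. GPR119-transfected cells were compared with parental untransfected cells. Each was exposed to equimolar ligand concentrations, with the endogenous ligand and an ADORA2B agonist as parental-line cAMP control. Relative fluorescence intensity was taken against background. Points were in quadruplicate, SD shown, and EC50 was derived.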

[2] = mice, intravenous delivery; cited from earlier work

Sequence of S1PR1 (P21453 whole entry): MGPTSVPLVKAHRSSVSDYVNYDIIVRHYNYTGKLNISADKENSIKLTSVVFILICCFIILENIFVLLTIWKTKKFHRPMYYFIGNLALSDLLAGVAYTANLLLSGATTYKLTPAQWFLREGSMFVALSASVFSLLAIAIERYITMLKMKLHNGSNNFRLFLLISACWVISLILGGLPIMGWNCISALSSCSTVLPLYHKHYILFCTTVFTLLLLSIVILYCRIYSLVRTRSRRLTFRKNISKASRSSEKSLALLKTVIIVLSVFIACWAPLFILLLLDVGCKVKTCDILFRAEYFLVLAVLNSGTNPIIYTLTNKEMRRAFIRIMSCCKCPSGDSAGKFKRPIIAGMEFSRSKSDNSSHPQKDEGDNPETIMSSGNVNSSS
Sequence of S1PR3 (Q99500 whole entry): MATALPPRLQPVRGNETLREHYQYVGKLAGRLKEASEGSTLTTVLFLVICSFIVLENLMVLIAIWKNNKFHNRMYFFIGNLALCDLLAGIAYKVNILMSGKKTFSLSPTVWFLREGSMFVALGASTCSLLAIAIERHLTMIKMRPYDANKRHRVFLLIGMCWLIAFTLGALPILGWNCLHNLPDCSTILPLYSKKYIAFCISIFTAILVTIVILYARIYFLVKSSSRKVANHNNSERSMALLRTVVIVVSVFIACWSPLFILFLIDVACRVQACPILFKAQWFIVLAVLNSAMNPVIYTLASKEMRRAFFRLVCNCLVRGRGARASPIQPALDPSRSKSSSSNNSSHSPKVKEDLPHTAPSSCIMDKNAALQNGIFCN
Sequence of S1PR2 (O95136 whole entry): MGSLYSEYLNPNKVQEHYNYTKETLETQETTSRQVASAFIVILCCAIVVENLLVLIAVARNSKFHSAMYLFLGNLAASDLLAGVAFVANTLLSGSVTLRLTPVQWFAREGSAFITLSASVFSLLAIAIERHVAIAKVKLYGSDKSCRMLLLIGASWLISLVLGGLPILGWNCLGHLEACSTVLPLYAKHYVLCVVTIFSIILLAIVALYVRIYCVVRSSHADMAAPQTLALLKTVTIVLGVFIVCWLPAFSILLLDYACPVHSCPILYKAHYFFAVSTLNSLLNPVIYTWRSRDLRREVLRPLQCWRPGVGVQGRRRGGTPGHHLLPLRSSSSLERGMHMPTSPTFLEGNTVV

For `CCCCCCCC/C=C\CCCCCCCC(=O)OC(CO)CO` [2-OG, 2-oleoyl glycerol], the GLP-1 secretion (GLUTag cells) was “to the same magnitude”.

For `CCCCCCCCCCCCC/C=C/[C@@H](O)[C@@H](N)COP(=O)(O)O` [S1P, sphingosine-1-phosphate], the “activation of S1PR1” value (S1PR1) was “activates”, the “activation of / interaction with S1PR4 (in words)” value (“activation of / interaction” below) [1] was “activates” and the “activation of S1PR2” value (S1PR2) was “activates”. The “activation of S1PR3” value (S1PR3) was “activates”.

With `CCCCCCCCCCCCCCCC(=O)N[C@@H](C)C(=O)O` [N-palmitoyl alanine] the “activation of G2A (in words)” value (G2A (GPR132)) was “activate”.

For `CCCCCCCCCCCCCC(O)CC(=O)N[C@@H](CCCCN)C(=O)O` (stereo partly shown) [N-3-hydroxypalmitoyl lysine], the “activation of / interaction” value [1] was “interact”.

In the case of `CCCCCCCC/C=C\CCCCCCCC(=O)NCCO` [OEA, oleoylethanolamide], the GLP-1 secretion (GLUTag cells) is given as “to the same magnitude”, the “cellular cAMP concentration (in words)” value (GPR119) is given as “increased” and the “blood glucose in OGTT” value [2] is given as “fails to lower blood glucose”.

With `CCCCCCCCCCCCCC(O)CC(=O)N[C@@H](CCCN)C(=O)O` (stereo partly shown) [N-3-hydroxypalmitoyl ornithine] the “activation of S1PR1” value (S1PR1) was “did not activate”, the EC50 [1] was 32 µM and the “activation of / interaction” value [1] was “interact”. The “activation of S1PR2” value (S1PR2) was “did not activate” and the “activation of S1PR3” value (S1PR3) was “did not activate”.

In the case of `CCCCCCCCCCCCCC(O)CC(=O)NCC(=O)O` (stereo not shown) [N-3-hydroxypalmitoyl glycine], the “activation of G2A (in words)” value (G2A (GPR132)) is reported as “activate”.
